In experiment [1] the target is T1, L-lactate dehydrogenase A chain (Homo sapiens, UniProt P00338). In words: Inhibition of LDH-A (unknown origin) by enzyme assay.
The target in experiment [2] is T1, L-lactate dehydrogenase A chain. In words: Binding affinity to human LDH-A by surface plasmon resonance analysis. The method in brief:
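Human LDH-A amine-coupled to a CM5 chip (~13000 RU), carbonic anhydrase II as reference surface. Running buffer 10 mM HEPES, 150 mM NaCl, 3% DMSO. Compounds injected as 2-fold dilution series, top 1 mM, at 20 °C. Equilibrium and kinetic responses fitted to a 1:1 binding model to give Kd.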
A general note: Surface plasmon resonance follows binding to a sensor surface in real time, without labels.

For experiment [3] the target is unchanged. The experiment can be described thus: Inhibition of LDH-A (unknown origin) up to 1 mM in presence of 0.1% Triton.
Experiment [4] shares this target. The experiment can be described thus: Inhibition of LDH-A in human Ramos cells assessed as cellular lactate level at 200 uM after 4 hrs. In kind it is cell-based. The method in brief: (§1)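 Supernatant sampled after 1 and 4 h. Extracellular lactate measured by a two-step lactate assay, both times within the linear range. Lactate expressed relative to vehicle, from a representative experiment.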

Experiment [5] has the same target. The experiment can be described thus: Inhibition of LDH-A in human Ramos cells assessed as cellular lactate level at 200 uM after 1 hr. In kind it is cell-based. The method in brief:
as §1

Experiment [6] shares this target. In words: Inhibition of LDH-A (unknown origin) in absence of 0.1% Triton.
Experiment [7] has the same target. In words: Inhibition of LDH-A (unknown origin) in presence of 0.1% Triton.

Calls of active or inactive are those of the source. The calls are words filed in the database; no cut-off is given here. Bounds are passed on as bounds.

Compound `COc1ccc(Cl)cc1NC(=O)CSc1ccc(C(=O)O)cn1` displayed an IC50 in experiment [1] of 770 µM. In experiment [2], the affinity, expressed as Kd, was 137 µM.

On to `COc1cc(OC[C@H](O)[C@H](O)[C@@H](O)[C@@H](O)COc2cc(F)cc(-c3ccc(C(=O)O)cn3)c2)c(Cl)cc1NC(=O)CSc1ccc(C(=O)O)cn1`, for which, in experiment [1], the midpoint of inhibition, the IC50, lay at 15.2 µM. Moreover, the dissociation constant (Kd) in experiment [2] amounted to 12 µM.

Compound `O=C(O)c1ccc(-c2ccccc2)nc1` had a concentration for half-maximal inhibition (IC50) in experiment [1] above 2000 µM. The compound further had a Kd in experiment [2] of 2300 µM.

Consider `O=C(CCCCN1C(=O)/C(=C/c2ccc(O)c(O)c2)SC1=S)NCc1ccc(Cl)c(Cl)c1`, for which, in experiment [3], the inhibition entry was “inactive”.

On to `O=C(O)CN1C(=O)/C(=C/c2ccc(O)c(O)c2)SC1=S`, for which, in experiment [3], the inhibition result is “inactive”.

Consider `COc1cc(OCCCOCCCOc2cc(F)cc(-c3ccc(C(=O)O)cn3)c2)c(Cl)cc1NC(=O)CSc1ccc(C(=O)O)cn1`, for which the IC50 in experiment [1] is 59 µM. Moreover, the Kd in experiment [2] worked out at 0.85 µM.

The compound `O=C(O)COc1cc(F)cc(-c2ccc(C(=O)O)cn2)c1` showed a half-inhibitory concentration (IC50) in experiment [1] of 2200 µM. For the same compound, the affinity in experiment [2], expressed as Kd, was 1300 µM.

As for `COC(=O)c1ccc(SCC(=O)Nc2cc(Cl)c(OC[C@@H](O)[C@@H](O)[C@H](O)[C@H](O)CNc3cc(F)cc(-c4ccc(C(=O)OC)cn4)c3)cc2OC)nc1`, in experiment [1], the IC50 is above 10000 µM. Further, the inhibition entry in experiment [4] and in experiment [5] was “inactive” in each case.

`COc1cc(OC[C@@H](O)[C@@H](O)[C@H](O)[C@H](O)CNc2cc(F)cc(-c3ccccn3)c2)c(Cl)cc1NC(=O)CSc1ccc(C(=O)O)cn1`: in experiment [1], half-maximal inhibition (IC50) was put at 13 µM. Moreover, the affinity in experiment [2], expressed as Kd, was 2.95 µM. Also, the lactate level (% of vehicle) in experiment [4] came to 35%; in experiment [5], 17%.

The compound `COc1cc(OC[C@@H](O)[C@@H](O)[C@H](O)[C@H](O)CNc2cc(F)cc(-c3ccc(C(=O)O)cn3)c2)c(Cl)cc1NC(=O)CSc1ccccn1` displayed a half-maximal inhibitory concentration (IC50) in experiment [1] of 2.4 µM. Moreover, the affinity in experiment [2], expressed as Kd, was 0.222 µM. Moreover, the lactate level (% of vehicle) is 61% in experiment [4] and 21% in experiment [5].

As for `COc1cc(OCCCNC(=O)COc2cc(F)cc(-c3ccc(C(=O)O)cn3)c2)c(Cl)cc1NC(=O)CSc1ccc(C(=O)O)cn1`, the concentration for half-maximal inhibition (IC50) in experiment [1] was found to be 2.4 µM. In experiment [2], this compound returned a dissociation constant (Kd) of 0.175 µM.

Regarding `COc1cc(OCC(O)CO)c(Cl)cc1NC(=O)CSc1ccc(C(=O)O)cn1` (stereo unspecified), the concentration for half-maximal inhibition (IC50) in experiment [1] was 342 µM. The same compound displayed a Kd in experiment [2] of 360 µM.

For the compound `COc1cc(OC[C@@H](O)[C@@H](O)[C@H](O)[C@H](O)COc2cc(F)cc(-c3ccc(C(=O)O)cn3)c2)c(Cl)cc1NC(=O)CSc1ccc(C(=O)O)cn1`, the IC50 came out at 0.44 µM in experiment [1], 0.22 µM in experiment [6] and 0.325 µM in experiment [7]. Also, the Kd in experiment [2] was 0.068 µM.

Compound `Nc1cc(F)cc(-c2ccc(C(=O)O)cn2)c1` showed an IC50 in experiment [1] of 1300 µM.

`COc1cc(OC[C@@H](O)[C@@H](O)[C@H](O)[C@H](O)CNc2cc(F)cc(-c3ccc(C(=O)O)cn3)c2)c(Cl)cc1NC(=O)CSc1ccc(C(=O)O)cn1` displayed a concentration for half-maximal inhibition (IC50) in experiment [1] of 0.12 µM. The affinity in experiment [2], expressed as Kd, was 0.019 µM. For the same compound, the lactate level (% of vehicle) in experiment [4] came to 68%; in experiment [5], 56%.

What is called IC50 is the concentration that inhibits the measured activity by half. By Kd is commonly meant a measure of binding affinity in units of concentration. A lower Kd goes with a tighter complex.

(Values after ChEMBL document CHEMBL2311513, “Fragment growing and linking lead to novel nanomolar lactate dehydrogenase inhibitors” (J Med Chem, 2013).)
